Results on 19 compounds are retold here after ChEMBL document CHEMBL1268935, “3-O-arylmethylgalangin, a novel isostere for anti-HCV 1,3-diketoacids (DKAs)” (Bioorg Med Chem, 2010).

Data set [1] in a line: Selectivity index, ratio of CC50 for human HuH5.2 cells to EC50 for HCV genotype 1 harboring luc-ubi-neo fusion gene. The essentials: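 SI is CC₅₀/EC₅₀, both measured in Huh-5-2 replicon cells seeded at 5 × 10³/well. For CC₅₀, serial dilutions in complete DMEM without G418 were added 24 h after seeding, cells grew 3 days at 37 °C, and cell number was read by WST-1. EC₅₀ came from the 4-day replicon luciferase assay run with G418.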

Data set [2] can be described thus: Cytotoxicity against human HuH5.2 cells after 3 days by WST-1 assay. The format is cell-based, Huh-5-2. The essentials: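 Huh-7-derived Huh-5-2 cells carrying subgenomic genotype 1 HCV replicon (luc-ubi-neo); 5 × 10³ cells/well seeded in complete DMEM with G418; serial compound dilutions in DMEM without G418 added 24 h after seeding; proliferation 3 days at 37 °C; cell number by WST-1. CC50 = concentration reducing cell proliferation by 50%.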
For orientation: Formazan colour is commonly taken as a measure of viable cells.

Data set [3] can be described thus: Inhibition of HCV recombinant NS5B polymerase using [alpha32p]GTP after 30 mins by scintillation counting. The arrangement: species or system Hepacivirus hominis. The essentials:
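Recombinant NS5B primer/template-directed transcription in 30 mM Tris–HCl pH 7.2; compounds at various concentrations from 10% DMSO–water stocks, final DMSO 1%; stopped with 33 mM EDTA; products captured on DEAE filters, washed with 5% dibasic sodium phosphate, scintillation counted. IC50 estimated from primary cpm data, triplicate.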

The next data set has as its system Hepatitis C virus. Kind of data set: Antiviral activity against HCV genotype 1 harboring luc-ubi-neo fusion gene infected in human Huh7 cells assessed as inhibition of viral RNA replication after 4 days by luciferase assay. It counts as functional, organism-based, Hepacivirus hominis. The following applies: genotype 1, Huh-7, 96 h. The essentials:
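Huh-5-2 cells (Huh-7 carrying a subgenomic genotype 1 HCV replicon with luc-ubi-neo fusion gene) were seeded at 5 × 10³/well in complete DMEM with G418 and held 24 h at 37 °C, 5% CO₂. Medium was refreshed with G418 and compounds added from DMSO stock, then incubated 4 days at 37 °C. Luciferase was read out, and EC₅₀ was taken as 50% inhibition of replicon RNA replication. Interferon α-2b at 10,000 units/well served as reference.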

A word on the CC50: it is the concentration giving 50% cytotoxicity. A word on the IC50: it is the concentration at which inhibition is half-maximal. By EC50 is commonly meant the concentration giving half of the maximal effect. With `O=c1c(OCc2ccccc2Br)c(-c2ccccc2)oc2cc(O)cc(O)c12`, the “Ratio CC50/EC50” value in data set [1] came to 1.3. In data set [2], this compound displayed a CC50 at 72 h of 12 µM. Moreover, the IC50 in data set [3] was determined as 10.5 µM. The EC50 in the data set on Hepatitis C virus came to 9 µM.

With `N#CCCCOc1ccccc1C(=O)/C=C(\O)C(=O)O`, the IC50 in data set [3] came out at 0.35 µM.

For the compound `O=c1c(OCc2cccc(Cl)c2)c(-c2ccccc2)oc2cc(O)cc(O)c12`, in data set [1], the “Ratio CC50/EC50” value came out at 1.8. For the same compound, half-maximal cytotoxicity in data set [2] (CC50 at 72 h) was put at 46 µM. In data set [3], the IC50 amounted to 0.1 µM. In the data set with Hepatitis C virus, the EC50 is 25 µM.

For the compound `O=c1c(OCc2cccc(Br)c2)c(-c2ccccc2)oc2cc(O)cc(O)c12`, in data set [1], the “Ratio CC50/EC50” value is 0.8. Further, the CC50 at 72 h in data set [2] came out at 15 µM. Also, the IC50 in data set [3] was found to be 4.6 µM. The EC50 in the data set with Hepatitis C virus came to 18 µM.

For the compound `N#Cc1cccc(COc2c(-c3ccccc3)oc3cc(O)cc(O)c3c2=O)c1`, the “Ratio CC50/EC50” value in data set [1] amounted to 0.6. Further, the CC50 at 72 h in data set [2] stood at 21 µM. Besides, in data set [3], the IC50 was determined as 0.2 µM. Moreover, the EC50 in the data set on Hepatitis C virus was 36 µM.

`O=c1c(OCc2cccc([N+](=O)[O-])c2)c(-c2ccccc2)oc2cc(O)cc(O)c12`: the “Ratio CC50/EC50” value in data set [1] was 6.2. In addition, the CC50 at 72 h in data set [2] came to 31 µM. Moreover, the IC50 in data set [3] turned out to be 6.4 µM. In addition, the EC50 in the data set on Hepatitis C virus came to 5 µM.

On to `Cc1cccc(COc2c(-c3ccccc3)oc3cc(O)cc(O)c3c2=O)c1`, for which the “Ratio CC50/EC50” value in data set [1] came to 1. Half-maximal cytotoxicity in data set [2] (CC50 at 72 h) was put at 29 µM. Also, the IC50 in data set [3] came to 30 µM. Also, the EC50 in the data set on Hepatitis C virus worked out at 28 µM.

In data set [2], `COc1cccc(COc2c(-c3ccccc3)oc3cc(O)cc(O)c3c2=O)c1` returned a CC50 at 72 h of 28 µM. Also, the IC50 in data set [3] was 21 µM. Besides, in the data set with Hepatitis C virus, the EC50 stood at 22 µM.

Consider `O=c1c(OCc2ccc(Cl)cc2)c(-c2ccccc2)oc2cc(O)cc(O)c12`, for which the “Ratio CC50/EC50” value in data set [1] turned out to be 2.4. Also, the CC50 at 72 h in data set [2] worked out at 36 µM. Moreover, in data set [3], the IC50 stood at 0.3 µM. Besides, the EC50 with Hepatitis C virus is 15 µM.

As for `O=c1c(OCc2ccc(Br)cc2)c(-c2ccccc2)oc2cc(O)cc(O)c12`, the “Ratio CC50/EC50” value in data set [1] is on record as 0.2. This compound also gave a CC50 at 72 h in data set [2] of 2 µM. For the same compound, in data set [3], the IC50 amounted to 1.4 µM. Moreover, the EC50 with Hepatitis C virus amounted to 12 µM.

As to `N#Cc1ccc(COc2c(-c3ccccc3)oc3cc(O)cc(O)c3c2=O)cc1`, the “Ratio CC50/EC50” value in data set [1] is recorded as 4.8. The same compound displayed a CC50 at 72 h in data set [2] of 48 µM. For the same compound, in data set [3], the IC50 turned out to be 1.3 µM. Further, the EC50 with Hepatitis C virus is 10 µM.

As to `O=c1c(OCc2ccc([N+](=O)[O-])cc2)c(-c2ccccc2)oc2cc(O)cc(O)c12`, the “Ratio CC50/EC50” value in data set [1] is 5.7. The same compound gave a CC50 at 72 h in data set [2] of 40 µM. The IC50 in data set [3] was over 50 µM. Besides, the half-maximal effective concentration (EC50) in the data set on Hepatitis C virus was determined as 7 µM.

On to `Cc1ccc(COc2c(-c3ccccc3)oc3cc(O)cc(O)c3c2=O)cc1`, for which, in data set [1], the “Ratio CC50/EC50” value is on record as 2.9. The compound further yielded a CC50 at 72 h in data set [2] of 40 µM. Further, the IC50 in data set [3] was determined as 45.2 µM. Further, in the data set with Hepatitis C virus, the EC50 was 14 µM.

With `COc1ccc(COc2c(-c3ccccc3)oc3cc(O)cc(O)c3c2=O)cc1`, in data set [1], the “Ratio CC50/EC50” value is 5.7. In data set [2], this compound registered a CC50 at 72 h of 57 µM. Besides, the IC50 in data set [3] came out at 29.5 µM. Further, the EC50 in the data set with Hepatitis C virus was determined as 10 µM.

`O=c1c(OCc2ccccc2Cl)c(-c2ccccc2)oc2cc(O)cc(O)c12` displayed a cytotoxic concentration (CC50) at 72 h in data set [2] of over 100 µM. Further, the IC50 in data set [3] was over 50 µM. Moreover, in the data set with Hepatitis C virus, the EC50 is 38 µM.

In turn, `N#Cc1ccccc1COc1c(-c2ccccc2)oc2cc(O)cc(O)c2c1=O` showed a CC50 at 72 h in data set [2] of over 100 µM. Moreover, in data set [3], the IC50 came out at 11 µM. Further, the EC50 in the data set on Hepatitis C virus worked out at 5 µM.

Consider `O=c1c(OCc2ccccc2[N+](=O)[O-])c(-c2ccccc2)oc2cc(O)cc(O)c12`, for which, in data set [1], the “Ratio CC50/EC50” value was 4.3. This compound also displayed a CC50 at 72 h in data set [2] of 51 µM. The IC50 in data set [3] is over 50 µM. The EC50 in the data set with Hepatitis C virus stood at 12 µM.

Consider `Cc1ccccc1COc1c(-c2ccccc2)oc2cc(O)cc(O)c2c1=O`, for which the “Ratio CC50/EC50” value in data set [1] is on record as 1.6. The same compound came in with a CC50 at 72 h in data set [2] of 55 µM. Besides, the IC50 in data set [3] is 7.2 µM. In addition, the EC50 with Hepatitis C virus is 34 µM.

As for `COc1ccccc1COc1c(-c2ccccc2)oc2cc(O)cc(O)c2c1=O`, the “Ratio CC50/EC50” value in data set [1] stood at 1.9. The CC50 at 72 h in data set [2] was 53 µM. Besides, the IC50 in data set [3] was over 50 µM. In addition, the EC50 in the data set on Hepatitis C virus is 28 µM.
